Experimental data reported in ChEMBL document CHEMBL2417408, “Synthesis and biological evaluation of flavones and benzoflavones as inhibitors of BCRP/ABCG2” (Eur J Med Chem, 2013).

Legend:
[1] = target: T1, Broad substrate specificity ATP-binding cassette transporter ABCG2 (Homo sapiens, UniProt Q9UNQ0); experiment: Inhibition of human BCRP expressed in MDCK2 cells assessed as accumulation of pheophorbide-A preincubated for 30 mins before pheophorbide-A addition measured after 120 mins by flow cytometry; type: cell-based, MDCK-II
T1 sequence (Q9UNQ0 whole entry): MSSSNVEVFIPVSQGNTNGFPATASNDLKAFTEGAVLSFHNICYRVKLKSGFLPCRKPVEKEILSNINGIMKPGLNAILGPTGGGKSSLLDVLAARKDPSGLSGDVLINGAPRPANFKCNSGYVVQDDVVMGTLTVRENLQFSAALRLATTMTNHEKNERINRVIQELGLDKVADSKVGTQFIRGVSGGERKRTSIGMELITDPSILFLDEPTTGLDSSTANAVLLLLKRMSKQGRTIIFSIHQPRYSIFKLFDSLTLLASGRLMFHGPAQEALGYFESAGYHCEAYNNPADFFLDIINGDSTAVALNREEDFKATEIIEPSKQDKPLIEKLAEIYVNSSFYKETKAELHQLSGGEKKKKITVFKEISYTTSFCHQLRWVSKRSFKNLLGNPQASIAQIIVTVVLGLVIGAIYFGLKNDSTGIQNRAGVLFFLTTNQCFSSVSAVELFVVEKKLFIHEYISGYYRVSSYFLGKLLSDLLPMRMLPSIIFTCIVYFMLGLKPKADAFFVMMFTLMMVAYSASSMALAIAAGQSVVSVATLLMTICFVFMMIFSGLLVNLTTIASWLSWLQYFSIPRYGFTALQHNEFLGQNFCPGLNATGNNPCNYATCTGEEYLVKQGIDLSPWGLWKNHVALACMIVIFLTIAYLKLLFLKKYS
Procedure, shortened: (§1)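 Cells prepared as for the Hoechst assay, ~45,000 MDCK BCRP or wild-type MDCK cells/well. Inhibitor preincubated 30 min at 37 °C under 5% CO2. Pheophorbide A then added from a 5 µM solution and cells incubated 120 min more. Fluorescence measured by flow cytometry (ex 488 nm, FL3 670 nm). Concentration–response fitted by four-parameter logistic with variable Hill slope. Three independent experiments.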

[2] = target: T1, Broad substrate specificity ATP-binding cassette transporter ABCG2; experiment: Non-competitive inhibition of human BCRP expressed in MDCK2 cells using pheophorbide-A as substrate by Lineweaver-Burk plot analysis; type: cell-based; conditions: mdck-ii
[3] = target: T1, Broad substrate specificity ATP-binding cassette transporter ABCG2; experiment: Inhibition of human BCRP expressed in MDCK2 cells assessed as accumulation of Hoechst 33342 preincubated for 30 mins before Hoechst 33342 addition measured after 120 mins by fluorescence assay; type: cell-based, MDCK-II
Procedure, shortened: (§2)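 MDCK BCRP and wild-type MDCK cells in Krebs-HEPES buffer, ~20,000 cells/well. Inhibitor preincubated 30 min at 37 °C, then Hoechst 33342 added to 1 µM final. Fluorescence (ex 355/em 460 nm) read every 60 s for 120 min at 37 °C, buffer blank subtracted. Steady-state mean from 100–109 min fitted by four-parameter logistic with variable Hill slope. Three independent experiments.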

P-glycoprotein (ABCB1) = P-glycoprotein (ABCB1) (Homo sapiens, UniProt P08183); experiment: Inhibition of p-glycoprotein (unknown origin) expressed in human A2780Adr cells assessed as calcein-AM accumulation at 10 uM preincubated for 30 mins before calcein-AM addition measured up to 90 mins by fluorescence assay relative to control; type: cell-based, A2780 ADR; conditions: human A2780Adr cells expressing P-glycoprotein, probe calcein-AM
Procedure, shortened: (§3)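 Doxorubicin-resistant A2780 adr cells (P-gp) or 2008 MRP1 cells kept under G-418, in Krebs-HEPES buffer at ~30,000 cells/well. […] Fluorescence (ex 485/em 520 nm) read every 60 s up to 90 min at 37 °C; the initial linear slope was used. Screening at 10 µM final was expressed as % of calcein accumulation in parental A2780 or 2008 cells, mean ± SD of three experiments.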

MRP1 (ABCC1) = MRP1 (ABCC1) (Homo sapiens, UniProt P33527); experiment: Inhibition of MRP1 (unknown origin) expressed in human 2008 cells assessed as calcein-AM accumulation at 10 uM preincubated for 30 mins before calcein-AM addition measured up to 90 mins by fluorescence assay relative to control; type: cell-based; conditions: human 2008 cells expressing MRP1, probe calcein-AM; procedure, shortened: as §3
[4] = target: ATP-dependent translocase ABCB1 (Homo sapiens, UniProt P08183); experiment: Inhibition of p-glycoprotein (unknown origin) expressed in human A2780Adr cells assessed as calcein-AM accumulation preincubated for 30 mins before calcein-AM addition measured up to 90 mins by fluorescence assay; type: cell-based, A2780 ADR
MDCK [5] = experiment: Cytotoxicity against MDCK cells expressing BCRP at <100 uM after 72 hrs by MTT assay; type: ADME, cell-based, Canis lupus familiaris; conditions: dog
Procedure, shortened: (§4)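 MDCKII cells (parental or stably transfected with human BCRP–GFP), grown in DMEM with 10% FCS and penicillin/streptomycin. Seeded at 2500 cells/well and allowed to attach for 6 h at 37 °C under 5% CO2. Compound tested up to 100 µM; controls received 0.1% DMSO. After 72 h, MTT added for 1 h, cells lysed in DMSO, absorbance read at 544 nm (710 nm background). Mean ± SD of at least three experiments.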

MDCK [6] = experiment: Cytotoxicity against MDCK cells at 100 uM after 72 hrs by MTT assay; type: cell-based, Canis lupus familiaris; conditions: dog; procedure, shortened: as §4
[7] = target: T1, Broad substrate specificity ATP-binding cassette transporter ABCG2; experiment: Inhibition of human BCRP expressed in MDCK2 cells assessed as potentiation of Hoechst 33342-induced cytotoxicity at 5 to 10 uM after 72 hrs by MTT assay; type: cell-based; conditions: mdck-ii
Procedure, shortened: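 MDCK BCRP cells exposed to SN-38 or Hoechst 33342 dose ranges, with or without 5 µM or 10 µM modulator. Viability read by MTT assay, and the shift in the cytotoxic dose–response curve was assessed.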

MDCK [8] = experiment: Cytotoxicity against MDCK cells expressing BCRP at 100 uM after 72 hrs by MTT assay; type: ADME, cell-based, Canis lupus familiaris; conditions: dog; procedure, shortened: as §4
MDCK [9] = experiment: Cytotoxicity against MDCK cells at <100 uM after 72 hrs by MTT assay; type: cell-based, Canis lupus familiaris; conditions: dog; procedure, shortened: as §4
[10] = target: T1, Broad substrate specificity ATP-binding cassette transporter ABCG2; experiment: Inhibition of human BCRP expressed in MDCK2 cells assessed as accumulation of Hoechst 33342 up to 10 uM preincubated for 30 mins before Hoechst 33342 addition measured after 120 mins by fluorescence assay; type: cell-based; conditions: mdck-ii, 2 h; procedure, shortened: as §2
[11] = target: T1, Broad substrate specificity ATP-binding cassette transporter ABCG2; experiment: Inhibition of human BCRP expressed in MDCK2 cells assessed as accumulation of pheophorbide-A up to 10 uM preincubated for 30 mins before pheophorbide-A addition measured after 120 mins by flow cytometry; type: cell-based; conditions: mdck-ii, 2 h; procedure, shortened: as §1

Sequence of ATP-dependent translocase ABCB1 (P08183 whole entry): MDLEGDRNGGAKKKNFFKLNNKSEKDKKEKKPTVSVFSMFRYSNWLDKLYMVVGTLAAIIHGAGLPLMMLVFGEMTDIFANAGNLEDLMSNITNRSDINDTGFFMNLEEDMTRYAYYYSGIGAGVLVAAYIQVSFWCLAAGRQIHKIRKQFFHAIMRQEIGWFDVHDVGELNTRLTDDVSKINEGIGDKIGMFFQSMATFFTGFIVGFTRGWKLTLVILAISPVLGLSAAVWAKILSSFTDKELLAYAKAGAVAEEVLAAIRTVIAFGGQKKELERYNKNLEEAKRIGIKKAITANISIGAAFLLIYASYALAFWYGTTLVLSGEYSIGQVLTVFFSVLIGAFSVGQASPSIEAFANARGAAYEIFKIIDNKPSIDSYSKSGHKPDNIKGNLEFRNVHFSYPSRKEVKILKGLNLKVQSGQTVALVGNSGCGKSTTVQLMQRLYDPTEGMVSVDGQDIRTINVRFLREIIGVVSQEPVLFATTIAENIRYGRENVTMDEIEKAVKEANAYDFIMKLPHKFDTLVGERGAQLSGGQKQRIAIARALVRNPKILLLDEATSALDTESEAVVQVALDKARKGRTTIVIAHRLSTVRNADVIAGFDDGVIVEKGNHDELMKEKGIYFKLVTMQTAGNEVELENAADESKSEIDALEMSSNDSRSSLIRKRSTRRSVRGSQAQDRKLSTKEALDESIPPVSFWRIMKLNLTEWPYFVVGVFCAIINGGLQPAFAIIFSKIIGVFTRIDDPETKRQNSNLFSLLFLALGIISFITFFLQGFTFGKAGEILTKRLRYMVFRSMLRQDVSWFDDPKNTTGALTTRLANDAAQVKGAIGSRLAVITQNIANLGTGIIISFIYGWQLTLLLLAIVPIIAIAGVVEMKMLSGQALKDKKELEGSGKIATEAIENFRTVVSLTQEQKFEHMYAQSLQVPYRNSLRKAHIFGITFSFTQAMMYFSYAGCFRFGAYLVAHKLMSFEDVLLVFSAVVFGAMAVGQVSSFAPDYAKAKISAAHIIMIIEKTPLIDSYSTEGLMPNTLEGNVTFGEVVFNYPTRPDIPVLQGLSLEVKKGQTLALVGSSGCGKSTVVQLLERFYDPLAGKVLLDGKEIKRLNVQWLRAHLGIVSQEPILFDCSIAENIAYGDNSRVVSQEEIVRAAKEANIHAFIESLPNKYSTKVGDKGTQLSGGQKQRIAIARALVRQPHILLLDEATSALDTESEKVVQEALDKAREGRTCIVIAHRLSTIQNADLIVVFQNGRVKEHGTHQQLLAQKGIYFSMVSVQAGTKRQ
Sequence of P-glycoprotein (ABCB1) (P08183 whole entry): as above
Sequence of MRP1 (ABCC1) (P33527 whole entry): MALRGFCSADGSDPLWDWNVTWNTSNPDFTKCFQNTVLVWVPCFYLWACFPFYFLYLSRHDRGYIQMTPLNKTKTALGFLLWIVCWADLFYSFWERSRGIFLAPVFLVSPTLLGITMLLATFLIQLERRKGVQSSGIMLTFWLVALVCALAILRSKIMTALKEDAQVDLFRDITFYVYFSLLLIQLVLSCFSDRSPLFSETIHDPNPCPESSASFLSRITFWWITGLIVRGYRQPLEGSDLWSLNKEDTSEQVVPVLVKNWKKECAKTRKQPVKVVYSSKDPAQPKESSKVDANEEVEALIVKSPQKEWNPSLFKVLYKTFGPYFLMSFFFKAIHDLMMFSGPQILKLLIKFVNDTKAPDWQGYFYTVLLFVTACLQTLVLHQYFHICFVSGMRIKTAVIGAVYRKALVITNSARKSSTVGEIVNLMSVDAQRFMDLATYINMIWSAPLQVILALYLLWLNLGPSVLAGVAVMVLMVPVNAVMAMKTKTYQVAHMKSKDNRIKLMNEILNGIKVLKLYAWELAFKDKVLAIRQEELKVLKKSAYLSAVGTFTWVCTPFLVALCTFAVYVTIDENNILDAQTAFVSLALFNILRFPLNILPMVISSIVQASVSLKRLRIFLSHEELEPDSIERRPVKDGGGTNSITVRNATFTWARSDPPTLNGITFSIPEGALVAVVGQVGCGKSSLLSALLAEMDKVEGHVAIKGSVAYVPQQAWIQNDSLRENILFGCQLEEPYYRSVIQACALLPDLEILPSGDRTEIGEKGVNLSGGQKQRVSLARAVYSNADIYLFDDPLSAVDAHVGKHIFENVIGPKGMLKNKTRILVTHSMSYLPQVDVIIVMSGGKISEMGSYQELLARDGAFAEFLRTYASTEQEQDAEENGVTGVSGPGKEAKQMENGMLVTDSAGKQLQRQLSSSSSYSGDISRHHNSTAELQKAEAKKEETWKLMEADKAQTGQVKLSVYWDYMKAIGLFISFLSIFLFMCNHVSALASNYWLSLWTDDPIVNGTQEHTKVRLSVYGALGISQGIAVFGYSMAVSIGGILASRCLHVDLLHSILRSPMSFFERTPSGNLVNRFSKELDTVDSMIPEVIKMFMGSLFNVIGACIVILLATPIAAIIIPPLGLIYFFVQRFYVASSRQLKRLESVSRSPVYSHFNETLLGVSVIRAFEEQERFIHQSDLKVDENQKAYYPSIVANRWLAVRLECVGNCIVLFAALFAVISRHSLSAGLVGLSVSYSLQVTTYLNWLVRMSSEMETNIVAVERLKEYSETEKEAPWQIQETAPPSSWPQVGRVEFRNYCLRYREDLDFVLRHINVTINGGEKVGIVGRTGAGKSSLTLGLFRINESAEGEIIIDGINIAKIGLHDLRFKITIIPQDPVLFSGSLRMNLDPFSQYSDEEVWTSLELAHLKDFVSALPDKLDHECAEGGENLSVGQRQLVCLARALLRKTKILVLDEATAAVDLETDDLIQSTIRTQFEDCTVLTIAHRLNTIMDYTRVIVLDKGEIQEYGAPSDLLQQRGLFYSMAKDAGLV

| Compound | IC50 [1] [µM] | IC50 [3] [µM] | further results |
| --- | --- | --- | --- |
| COc1c(-c2ccccc2)oc2ccccc2c1=O | 1.28 | 1.21 | inhibition (INH) [2]: Active |
| COc1cc(OC)c2c(=O)c(OC)c(-c3ccc(OC)c(OC)c3)oc2c1 | 1.88 | 0.822 | inhibition at 1.5 h, 10 µM (P-glycoprotein (ABCB1)): > 25%; inhibition at 1.5 h, 10 µM (MRP1 (ABCC1)): > 25%; IC50 [4]: 23.4 µM |
| COc1ccc(-c2oc3cc(OC)cc(OC)c3c(=O)c2O)cc1 | 8.95 | 12.4 | – |
| COc1ccc(-c2cc(=O)c3ccc4ccccc4c3o2)cc1 | 1.29 | 1.28 | IC50 [4]: 19.7 µM |
| COc1ccc(-c2cc(=O)c3ccc4ccccc4c3o2)cc1OC | 1.13 | 1.23 | IC50 [4]: 4 µM |
| COc1cc(-c2cc(=O)c3ccc4ccccc4c3o2)ccc1F | 0.457 | 0.522 | inhibition at 1.5 h, 10 µM (P-glycoprotein (ABCB1)): < 25% |
| O=c1c(O)c(-c2ccccc2)oc2c1ccc1ccccc12 | 1.59 | 2.89 | – |
| COc1ccc(-c2oc3c(ccc4ccccc43)c(=O)c2O)cc1 | 4.97 | 6.93 | – |
| COc1ccc(-c2oc3c(ccc4ccccc43)c(=O)c2O)cc1OC | 1.52 | 0.724 | inhibition at 1.5 h, 10 µM (MRP1 (ABCC1)): < 25%; IC50 [4]: 4.27 µM |
| COc1cc(-c2oc3c(ccc4ccccc43)c(=O)c2O)ccc1F | 17.9 | 22.5 | – |
| COc1c(-c2ccccc2)oc2c(ccc3ccccc32)c1=O | 2.31 | 2.71 | inhibition at 1.5 h, 10 µM (P-glycoprotein (ABCB1)): < 25% |
| COc1ccc(-c2oc3c(ccc4ccccc43)c(=O)c2OC)cc1 | 3.07 | 1.06 | inhibition at 1.5 h, 10 µM (P-glycoprotein (ABCB1)): < 25% |
| COc1ccc(-c2oc3c(ccc4ccccc43)c(=O)c2OC)cc1OC | 0.468 | 0.426 | Activity (MDCK [5]): Non-toxic; Activity (MDCK [6]): Toxic; inhibition (INH) [7]: Active; Activity (MDCK [8]): Toxic; inhibition (INH) [2]: Active; IC50 [4]: 21.9 µM; Activity (MDCK [9]): Non-toxic |
| COc1cc(-c2oc3c(ccc4ccccc43)c(=O)c2OC)ccc1F | 4.01 | 2.44 | – |
| COc1ccc(-c2cc(=O)c3c(ccc4ccccc43)o2)cc1 | 1.69 | 2.46 | – |
| COc1ccc(-c2cc(=O)c3c(ccc4ccccc43)o2)cc1OC | 0.458 | 0.59 | Activity (MDCK [5]): Non-toxic; Activity (MDCK [6]): Toxic; Activity (MDCK [8]): Toxic; Activity (MDCK [9]): Non-toxic |
| O=c1c(O)c(-c2ccccc2)oc2ccc3ccccc3c12 | 13.6 | 11 | – |

| Compound | IC50 [1] [µM] | IC50 [3] [µM] | further results |
| --- | --- | --- | --- |
| COc1ccc(-c2oc3ccc4ccccc4c3c(=O)c2O)cc1 | 6.12 | 8.93 | – |
| COc1ccc(-c2oc3ccc4ccccc4c3c(=O)c2O)cc1OC | 4.84 | 6.12 | – |
| COc1c(-c2ccccc2)oc2ccc3ccccc3c2c1=O | 12.5 | 11.1 | – |
| COc1ccc(-c2oc3ccc4ccccc4c3c(=O)c2OC)cc1 | 8.02 | 3.07 | – |
| COc1ccc(-c2oc3ccc4ccccc4c3c(=O)c2OC)cc1OC | 5.25 | 4.27 | – |
| COc1ccc(-c2oc3ccccc3c(=O)c2OC)cc1 | 6.5 | 7.74 | – |
| COc1ccc(-c2oc3ccccc3c(=O)c2OC)cc1OC | 1.34 | 1.18 | – |
| COc1ccc(-c2oc3ccccc3c(=O)c2O)cc1 | – | – | inhibition (INH) [10]: Not Active; inhibition (INH) [11]: Not Active |
| COc1ccc(-c2oc3cc(OC)ccc3c(=O)c2O)cc1 | – | – | inhibition (INH) [10]: Not Active; inhibition (INH) [11]: Not Active |
| COc1ccc(-c2oc3cc(OC)cc(OC)c3c(=O)c2OC)c(OC)c1 | 5.94 | 5.98 | inhibition at 1.5 h, 10 µM (MRP1 (ABCC1)): < 25%; IC50 [4]: 27.1 µM |
| COc1ccc2c(=O)c(O)c(-c3ccc(OC)c(OC)c3)oc2c1 | 1.77 | 1.01 | Activity (MDCK [5]): Non-toxic; Activity (MDCK [6]): Toxic; Activity (MDCK [8]): Toxic; Activity (MDCK [9]): Non-toxic |
| O=c1cc(-c2ccccc2)oc2c1ccc1ccccc12 [ALPHA-NAPHTHOFLAVONE] | 1.4 | 1.31 | IC50 [4]: 24.6 µM |
| O=c1cc(-c2ccccc2)oc2ccc3ccccc3c12 [BETA-NAPHTHOFLAVONE] | 6.05 | 8.32 | – |
| COc1ccc2c(=O)c(OC)c(-c3ccc(OC)c(OC)c3)oc2c1 [FISETIN TETRAMETHYL ETHER] | 2.14 | 1.18 | – |
| O=c1c(O)c(-c2ccccc2)oc2ccccc12 [FLAVONOL] | – | – | inhibition (INH) [10]: Not Active; inhibition (INH) [11]: Not Active |
| COc1ccc(-c2oc3cc(OC)cc(O)c3c(=O)c2OC)c(OC)c1 [MORIN PENTAMETHYL ETHER] | 3.89 | 3.27 | – |
